Assay results reported in ChEMBL document CHEMBL4396889, “From Inhibition to Degradation: Targeting the Antiapoptotic Protein Myeloid Cell Leukemia 1 (MCL1)” (J Med Chem, 2019).
The source made the active and inactive calls. The rule behind the calls is not given here.

Assays:
[1] = biological target: T1, Protein cereblon/Induced myeloid leukemia cell differentiation protein Mcl-1 (Homo sapiens) (UniProt Q07820+Q96SW2); test: Protac activity at Cereblon/MCL1 short isoform in human OPM2 cells assessed as MCL1 short isoform level at 300 nM pre-incubated for 72 hrs followed by cycloheximide addition and measured after 120 mins by immunoblot analysis (reference value: 14%); type: cell-based
Outline: (§1)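 OPM2 or MM1.S cells were treated for 72 h with compound or DMSO. Cycloheximide was added for the final 30, 60 or 120 min. MCL1 was read by immunoblot and compared with DMSO-treated cells as a normal-turnover reference.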

[2] = biological target: T1, Protein cereblon/Induced myeloid leukemia cell differentiation protein Mcl-1 (Homo sapiens); test: Protac activity at Cereblon/MCL1 short isoform in human MM1S cells assessed as MCL1 short isoform level at 300 nM pre-incubated for 72 hrs followed by cycloheximide addition and measured after 60 mins by immunoblot analysis (reference value: 98%); type: cell-based; outline: as §1
[3] = biological target: T1, Protein cereblon/Induced myeloid leukemia cell differentiation protein Mcl-1 (Homo sapiens); test: Protac activity at Cereblon/MCL1 long isoform in human OPM2 cells assessed as MCL1 long isoform abundance at 50 nM after 24 hrs by immunoblot analysis relative to control; type: cell-based
[4] = biological target: T1, Protein cereblon/Induced myeloid leukemia cell differentiation protein Mcl-1 (Homo sapiens); test: Protac activity at Cereblon/MCL1 in human OPM2 cells assessed as protein abundance at 250 nM after 48 hrs by immunoblot analysis relative to control; type: cell-based
Outline: (§2)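 OPM2 multiple myeloma cells, wild type or CRBN-knockout, were treated for 48 h with degrader or DMSO vehicle. MCL1 long and short isoforms were detected by immunoblot and levels compared with DMSO controls.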

OPM-2 [5] = test: Induction of apoptosis in wild type human OPM2 cells assessed as cleaved caspase-3 at 500 nM after 24 hrs in presence of 1% FBS by immunoblot analysis (reference value: 80%); type: functional
[6] = biological target: T2, Induced myeloid leukemia cell differentiation protein Mcl-1 (Homo sapiens, UniProt Q07820); test: Induction of MCL1 short isoform degradation in CRBN-/- human OPM2 cells assessed as protein abundance at 100 nM after 48 hrs by immunoblot analysis relative to control; type: cell-based; outline: as §2
[7] = biological target: T1, Protein cereblon/Induced myeloid leukemia cell differentiation protein Mcl-1 (Homo sapiens); test: Protac activity at Cereblon/MCL1 long isoform in wild type human OPM2 cells at 500 nM after 48 hrs by immunoblot analysis relative to control; type: cell-based; outline: as §2
[8] = biological target: T1, Protein cereblon/Induced myeloid leukemia cell differentiation protein Mcl-1 (Homo sapiens); test: Protac activity at Cereblon/MCL1 long isoform in human OPM2 cells assessed as MCL1 long isoform abundance at 250 nM after 24 hrs by immunoblot analysis relative to control; type: cell-based
OPM-2 [9] = test: Induction of apoptosis in wild type human OPM2 cells assessed as cleaved caspase-3 at 100 nM after 24 hrs in presence of 1% FBS by immunoblot analysis (reference value: 91%); type: functional
[10] = biological target: T1, Protein cereblon/Induced myeloid leukemia cell differentiation protein Mcl-1 (Homo sapiens); test: Protac activity at Cereblon/MCL1 short isoform in human MM1S cells assessed as MCL1 short isoform level at 300 nM pre-incubated for 72 hrs followed by cycloheximide addition and measured after 120 mins by immunoblot analysis (reference value: 80%); type: cell-based
Outline: (§3)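 Cycloheximide chase: cells were treated for 72 h with DMSO or degrader, with cycloheximide added for the final 30, 60 or 120 min. OPM2 and MM1.S cells were used, and wild-type OPM2 was compared with OPM2 CRBN-/- at 60 and 120 min. MCL1 was detected by immunoblot.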

[11] = biological target: T1, Protein cereblon/Induced myeloid leukemia cell differentiation protein Mcl-1 (Homo sapiens); test: Protac activity at Cereblon/MCL1 in human OPM2 cells at 500 nM after 3 hrs in presence of proteasome inhibitor bortezomib by immunoblot analysis; type: cell-based
Outline: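 OPM2 cells were treated for 3 h with DMSO, degrader and/or the proteasome inhibitor bortezomib, then immunoblotted for MCL1.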

[12] = biological target: T1, Protein cereblon/Induced myeloid leukemia cell differentiation protein Mcl-1 (Homo sapiens); test: Protac activity at Cereblon/MCL1 in human OPM2 cells assessed as protein abundance at 100 nM after 48 hrs by immunoblot analysis relative to control; type: cell-based; outline: as §2
[13] = biological target: T1, Protein cereblon/Induced myeloid leukemia cell differentiation protein Mcl-1 (Homo sapiens); test: Protac activity at Cereblon/MCL1 short isoform in human OPM2 cells assessed as MCL1 short isoform abundance at 500 nM after 24 hrs by immunoblot analysis relative to control; type: cell-based
[14] = biological target: T1, Protein cereblon/Induced myeloid leukemia cell differentiation protein Mcl-1 (Homo sapiens); test: Protac activity at Cereblon/MCL1 long isoform in wild type human OPM2 cells assessed as MCL1 long isoform level at 300 nM pre-incubated for 72 hrs followed by cycloheximide addition and measured after 120 mins by immunoblot analysis (reference value: 53%); type: cell-based; outline: as §3
[15] = biological target: T2, Induced myeloid leukemia cell differentiation protein Mcl-1; test: Induction of MCL1 long isoform degradation in CRBN-/- human OPM2 cells assessed as protein abundance at 300 nM pre-incubated for 72 hrs followed by cycloheximide addition and measured after 60 mins by immunoblot analysis (reference value: 79%); type: cell-based; outline: as §3
[16] = Half-life in human liver microsome pre-incubated for 10 mins followed by addition of NADPH regenerating system after 5 to 60 mins by LC/MS/MS analysis; type: ADME; conditions: liver microsomes
[17] = biological target: T1, Protein cereblon/Induced myeloid leukemia cell differentiation protein Mcl-1 (Homo sapiens); test: Protac activity at Cereblon/MCL1 long isoform in human OPM2 cells assessed as MCL1 long isoform level at 300 nM pre-incubated for 72 hrs followed by cycloheximide addition and measured after 30 mins by immunoblot analysis (reference value: 98%); type: cell-based; outline: as §3
[18] = biological target: T1, Protein cereblon/Induced myeloid leukemia cell differentiation protein Mcl-1 (Homo sapiens); test: Protac activity at Cereblon/MCL1 short isoform in human OPM2 cells assessed as MCL1 short isoform abundance at 50 nM after 24 hrs by immunoblot analysis relative to control; type: cell-based
[19] = biological target: T1, Protein cereblon/Induced myeloid leukemia cell differentiation protein Mcl-1 (Homo sapiens); test: Protac activity at Cereblon/MCL1 short isoform in wild type human OPM2 cells assessed as MCL1 short isoform level at 300 nM pre-incubated for 72 hrs followed by cycloheximide addition and measured after 120 mins by immunoblot analysis (reference value: 14%); type: cell-based
Outline: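 OPM2 wild-type and OPM2 CRBN-/- cells were treated for 72 h with compound or DMSO, with cycloheximide present for the final 60 or 120 min. MCL1 was detected by immunoblot.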

[20] = biological target: T2, Induced myeloid leukemia cell differentiation protein Mcl-1; test: Induction of MCL1 long isoform degradation in CRBN-/- human OPM2 cells assessed as protein abundance at 50 nM after 48 hrs by immunoblot analysis relative to control; type: cell-based; outline: as §2
[21] = biological target: T2, Induced myeloid leukemia cell differentiation protein Mcl-1; test: Induction of MCL1 short isoform degradation in CRBN-/- human OPM2 cells assessed as protein abundance at 300 nM pre-incubated for 72 hrs followed by cycloheximide addition and measured after 60 mins by immunoblot analysis (reference value: 57%); type: cell-based; outline: as §3
[22] = biological target: T1, Protein cereblon/Induced myeloid leukemia cell differentiation protein Mcl-1 (Homo sapiens); test: Protac activity at Cereblon/MCL1 long isoform in human MM1S cells assessed as MCL1 long isoform level at 300 nM pre-incubated for 72 hrs followed by cycloheximide addition and measured after 60 mins by immunoblot analysis (reference value: 82%); type: cell-based; outline: as §3
[23] = biological target: T1, Protein cereblon/Induced myeloid leukemia cell differentiation protein Mcl-1 (Homo sapiens); test: Protac activity at Cereblon/MCL1 short isoform in human OPM2 cells assessed as MCL1 short isoform level at 300 nM pre-incubated for 72 hrs followed by cycloheximide addition and measured after 60 mins by immunoblot analysis (reference value: 49%); type: cell-based; outline: as §1
[24] = biological target: T1, Protein cereblon/Induced myeloid leukemia cell differentiation protein Mcl-1 (Homo sapiens); test: Protac activity at Cereblon/MCL1 short isoform in wild type human OPM2 cells assessed as MCL1 short isoform abundance at 50 nM after 48 hrs by immunoblot analysis relative to control; type: cell-based
Outline: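 OPM2 wild-type cells, run alongside the CRBN-/- line, were treated for 48 h with compound or DMSO. The MCL1 long and short isoforms were then measured by immunoblot against the DMSO control.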

[25] = biological target: T2, Induced myeloid leukemia cell differentiation protein Mcl-1; test: Induction of MCL1 short isoform degradation in CRBN-/- human OPM2 cells assessed as protein abundance at 500 nM after 48 hrs by immunoblot analysis relative to control; type: cell-based; outline: as §2
[26] = biological target: T2, Induced myeloid leukemia cell differentiation protein Mcl-1; test: Induction of MCL1 long isoform degradation in CRBN-/- human OPM2 cells assessed as protein abundance at 100 nM after 48 hrs by immunoblot analysis relative to control; type: cell-based; outline: as §2

T1 sequence (Q07820 whole entry, looked up, canonical isoform): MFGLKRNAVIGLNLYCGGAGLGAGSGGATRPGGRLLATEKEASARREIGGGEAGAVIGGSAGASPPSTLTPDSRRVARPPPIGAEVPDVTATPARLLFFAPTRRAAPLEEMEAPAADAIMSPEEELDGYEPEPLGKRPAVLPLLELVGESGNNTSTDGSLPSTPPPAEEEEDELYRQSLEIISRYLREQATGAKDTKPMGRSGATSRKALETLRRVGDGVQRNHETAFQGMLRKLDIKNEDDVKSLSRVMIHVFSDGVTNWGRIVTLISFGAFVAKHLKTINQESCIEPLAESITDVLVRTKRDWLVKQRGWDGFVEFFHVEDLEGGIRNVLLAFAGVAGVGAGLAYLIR
T1 sequence (Q96SW2 whole entry, looked up, canonical isoform): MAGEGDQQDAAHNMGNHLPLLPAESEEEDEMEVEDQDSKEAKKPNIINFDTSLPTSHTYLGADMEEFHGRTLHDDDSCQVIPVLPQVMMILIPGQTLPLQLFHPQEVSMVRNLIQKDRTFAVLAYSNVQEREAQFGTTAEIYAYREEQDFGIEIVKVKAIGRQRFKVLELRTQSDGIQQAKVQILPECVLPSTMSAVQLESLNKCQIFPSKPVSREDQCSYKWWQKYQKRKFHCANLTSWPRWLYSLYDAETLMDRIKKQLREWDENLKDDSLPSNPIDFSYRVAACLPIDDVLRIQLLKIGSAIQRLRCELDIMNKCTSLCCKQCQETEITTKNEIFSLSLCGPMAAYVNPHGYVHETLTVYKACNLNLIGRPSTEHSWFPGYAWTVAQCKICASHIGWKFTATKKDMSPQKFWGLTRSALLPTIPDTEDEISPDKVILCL
T2 sequence (Q07820 whole entry, canonical isoform): as the sequence (Q07820 whole entry, looked up, canonical isoform) above

Cc1nn(C)c(COc2ccc(N3CCN(S(=O)(=O)N(C)C)CC3)cc2)c1-c1cccc2c(CCCOc3cccc4ccccc34)c(C(=O)O)n(CCN3CCN(C(=O)COc4cccc5c4C(=O)N(C4CCC(=O)NC4=O)C5=O)CC3)c12 (stereo unspecified)
Activity [1]: 2%
Activity [2]: 31%
Activity [3]: 97%
Activity [4]: 63%
Activity (OPM-2 [5]): 326%
Activity [6]: 100%
Activity [7]: 50%
Activity [8]: 73%
Activity (OPM-2 [9]): 143%
Activity [10]: 34%
Activity [11]: inactive
Activity [12]: 63%
Activity [13]: 22%
Activity [14]: 16%
Activity [15]: 78%
half-life [16]: 20.6 min
Activity [17]: 88%
Activity [18]: 96%
Activity [19]: 2%
Activity [20]: 100%
Activity [21]: 64%
Activity [22]: 58%
Activity [23]: 8%
Activity [24]: 79%
Activity [25]: 100%
Activity [26]: 90%
